The values that follow come from ChEMBL document CHEMBL3351397, “Synthesis and bioactivity of novel amino-pyrazolopyridines” (Eur J Med Chem, 2014).

Activity calls are given as the source filed them. The rule behind the calls is not given here.

For series [1], the system named is Jurkat. In words: Induction of apoptosis in human Jurkat cells assessed as induction of caspase 3/7 activity at 40 uM after 24 hrs by luminescent assay relative to untreated control. Type of series: functional. The method, boiled down: (§1)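 Cells at 3 × 10⁵/mL were treated with test compounds at 40 µM for 8, 24 or 48 h. Culture was then mixed 1:1 with Caspase-Glo 3/7 reagent and incubated 1 h at room temperature; the reagent lyses cells, caspase cleaves the substrate and luciferase gives luminescence. Results are fold change versus untreated cells.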

The test system of series [2] is U-937. Description: Induction of apoptosis in human U937 cells assessed as induction of caspase 3/7 activity at 40 uM after 8 hrs by luminescent assay relative to untreated control. The class given is functional. The method, boiled down: as §1
The target in series [3] is T1, Nuclear factor NF-kappa-B complex (Homo sapiens) (UniProt Q00653+P19838+Q04206). In words: Inhibition of TNFalpha-induced NF-kB transactivation in human K562 cells after 8 hrs by luciferase reporter gene assay. (Reporter assays use an easily measured gene product as a stand-in for the process of interest.)
T1 sequence (P19838 whole entry, looked up): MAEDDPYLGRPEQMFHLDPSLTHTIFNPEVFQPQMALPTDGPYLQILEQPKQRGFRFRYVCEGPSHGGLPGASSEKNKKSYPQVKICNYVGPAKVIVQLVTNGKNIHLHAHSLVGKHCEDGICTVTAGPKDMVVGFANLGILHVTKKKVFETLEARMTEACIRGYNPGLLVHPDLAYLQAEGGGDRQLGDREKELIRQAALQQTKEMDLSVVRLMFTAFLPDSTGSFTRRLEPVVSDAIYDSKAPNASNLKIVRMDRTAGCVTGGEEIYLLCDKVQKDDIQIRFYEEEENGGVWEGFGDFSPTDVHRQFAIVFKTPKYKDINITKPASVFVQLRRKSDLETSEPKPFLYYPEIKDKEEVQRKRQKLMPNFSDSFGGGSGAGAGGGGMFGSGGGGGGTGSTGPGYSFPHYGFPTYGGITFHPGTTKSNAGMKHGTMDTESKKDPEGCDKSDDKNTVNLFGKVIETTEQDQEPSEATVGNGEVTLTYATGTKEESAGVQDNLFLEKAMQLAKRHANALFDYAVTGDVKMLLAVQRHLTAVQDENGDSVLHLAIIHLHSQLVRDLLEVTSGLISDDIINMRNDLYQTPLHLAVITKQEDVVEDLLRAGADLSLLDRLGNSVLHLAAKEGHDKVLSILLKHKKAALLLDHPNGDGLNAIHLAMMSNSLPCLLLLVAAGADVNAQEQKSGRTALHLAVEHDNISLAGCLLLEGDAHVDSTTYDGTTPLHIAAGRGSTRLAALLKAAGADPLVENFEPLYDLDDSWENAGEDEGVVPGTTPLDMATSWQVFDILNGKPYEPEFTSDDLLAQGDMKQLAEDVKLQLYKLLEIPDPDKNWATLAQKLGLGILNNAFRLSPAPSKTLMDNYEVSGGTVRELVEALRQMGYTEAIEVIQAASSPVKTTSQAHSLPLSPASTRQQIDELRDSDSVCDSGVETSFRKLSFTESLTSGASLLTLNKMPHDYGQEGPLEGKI
T1 sequence (Q00653 whole entry, looked up): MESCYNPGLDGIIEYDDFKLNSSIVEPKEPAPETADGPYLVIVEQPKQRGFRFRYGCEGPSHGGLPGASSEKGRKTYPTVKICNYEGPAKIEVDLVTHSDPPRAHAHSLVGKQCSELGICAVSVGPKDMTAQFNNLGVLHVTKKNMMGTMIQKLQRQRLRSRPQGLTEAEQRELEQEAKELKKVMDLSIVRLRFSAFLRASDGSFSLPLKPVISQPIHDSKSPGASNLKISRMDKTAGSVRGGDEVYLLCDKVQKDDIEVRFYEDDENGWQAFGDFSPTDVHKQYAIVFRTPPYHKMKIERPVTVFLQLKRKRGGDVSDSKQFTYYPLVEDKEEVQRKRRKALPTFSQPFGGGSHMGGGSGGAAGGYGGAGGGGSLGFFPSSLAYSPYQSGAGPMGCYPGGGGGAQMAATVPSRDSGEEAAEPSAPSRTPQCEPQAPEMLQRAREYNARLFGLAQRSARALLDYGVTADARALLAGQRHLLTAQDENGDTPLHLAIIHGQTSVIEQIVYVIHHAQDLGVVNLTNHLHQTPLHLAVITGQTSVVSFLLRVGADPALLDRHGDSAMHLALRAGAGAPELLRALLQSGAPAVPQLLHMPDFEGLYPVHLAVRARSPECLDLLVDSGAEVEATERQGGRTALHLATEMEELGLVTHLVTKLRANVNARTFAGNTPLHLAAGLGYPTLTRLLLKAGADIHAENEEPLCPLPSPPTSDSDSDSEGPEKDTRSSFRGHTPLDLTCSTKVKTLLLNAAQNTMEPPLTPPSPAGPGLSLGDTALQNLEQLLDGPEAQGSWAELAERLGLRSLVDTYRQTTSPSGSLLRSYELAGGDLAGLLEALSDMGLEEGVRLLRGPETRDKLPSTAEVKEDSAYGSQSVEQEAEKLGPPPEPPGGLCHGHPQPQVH
T1 sequence (Q04206 whole entry, looked up): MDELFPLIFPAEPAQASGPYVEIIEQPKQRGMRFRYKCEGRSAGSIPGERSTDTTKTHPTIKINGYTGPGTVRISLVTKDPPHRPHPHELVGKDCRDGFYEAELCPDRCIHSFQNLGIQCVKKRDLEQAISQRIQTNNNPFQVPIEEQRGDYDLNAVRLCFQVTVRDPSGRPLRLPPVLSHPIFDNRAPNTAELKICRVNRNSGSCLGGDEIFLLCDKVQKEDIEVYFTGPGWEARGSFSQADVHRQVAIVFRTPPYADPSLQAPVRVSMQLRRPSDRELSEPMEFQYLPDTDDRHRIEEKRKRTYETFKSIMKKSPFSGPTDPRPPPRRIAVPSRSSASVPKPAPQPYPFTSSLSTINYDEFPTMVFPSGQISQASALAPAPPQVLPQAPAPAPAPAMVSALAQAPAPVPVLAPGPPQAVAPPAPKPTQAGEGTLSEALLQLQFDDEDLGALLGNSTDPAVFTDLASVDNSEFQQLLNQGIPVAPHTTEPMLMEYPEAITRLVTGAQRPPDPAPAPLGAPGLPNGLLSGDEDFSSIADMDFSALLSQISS
Series [4] concerns Jurkat. In words: Induction of apoptosis in human Jurkat cells assessed as induction of caspase 3/7 activity at 40 uM after 8 hrs by luminescent assay relative to untreated control. Type of series: functional. The gist of the method:
as §1

Series [5] addresses T1, Nuclear factor NF-kappa-B complex (Homo sapiens). In words: Inhibition of TNFalpha-induced NF-kB transactivation in human K562 cells at 40 uM after 8 hrs by luciferase reporter gene assay.
Series [6] has as its system PBMC. Description: Cytotoxicity against human PBMCs after 24 to 72 hrs by CellTiter-Glo luminescent cell viability assay. Type of series: cell-based. Particulars: for Activity: human, pbmc. The gist of the method:
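PBMCs from healthy donors were isolated by Ficoll centrifugation (400 g, 20 min) of blood diluted 1:1 in RPMI, then washed 2–3 times. Cells rested 24 h at 37 °C, 5% CO2 before dosing. They were then treated as for K562: 40 µM screen and dose-response at 24 and 72 h, % viable versus control, mean ± SD of three determinations.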

In series [7] the test system is K562. In words: Induction of apoptosis in human K562 cells assessed as induction of caspase 3/7 activity at 40 uM after 48 hrs by luminescent assay relative to untreated control. Type of series: functional. The method, boiled down: as §1
Series [8] concerns U-937. In words: Induction of apoptosis in human U937 cells assessed as induction of caspase 3/7 activity at 40 uM after 48 hrs by luminescent assay relative to untreated control. The class given is functional. The method, boiled down: as §1
Series [9] relates to K562. In words: Induction of apoptosis in human K562 cells at 40 uM after 72 hrs using Hoechst 33342 by fluorescence microscopy. The class given is functional, cell-based. The method, boiled down: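 K562 cells were treated 72 h at 40 µM, then stained with Hoechst 33342 for 15 min at 37 °C. Nuclear morphology, scored as condensed nuclei, was examined by fluorescence microscopy. Etoposide served as positive control.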

The subject of series [10] is Jurkat. In words: Induction of apoptosis in human Jurkat cells assessed as induction of caspase 3/7 activity at 40 uM after 8 to 48 hrs by luminescent assay relative to untreated control in presence of 50 uM z-VAD. Type of series: functional, cell-based. The gist of the method:
(§2)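 Caspase-Glo 3/7 readout at 3 × 10⁵ cells/mL. Cells were pretreated 1 h with the pan-caspase inhibitor Z-VAD(OMe)-FMK, then exposed to compounds at 40 µM for 8, 24 and 48 h. Culture was mixed 1:1 with reagent for 1 h at room temperature; luminescence is expressed as fold change over untreated cells.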

In series [11] the test system is U-937. In words: Induction of apoptosis in human U937 cells assessed as induction of caspase 3/7 activity at 40 uM after 24 hrs by luminescent assay relative to untreated control. Type of series: functional. The method, boiled down:
as §1

Series [12] relates to K562. In words: Cytotoxicity against human K562 cells at 40 uM assessed as reduction in cell viability after 72 hrs by CellTiter-Glo luminescent assay relative to control. The class given is functional. The gist of the method:
(§3)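 K562 cells in RPMI/10% FCS at 37 °C, 5% CO2 were exposed to a single 40 µM concentration for 24 or 72 h. Metabolic activity was normalized to untreated control as % viable cells, mean ± SD of three determinations. Etoposide served as positive control.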
Background: ATP-based viability assays read luminescence as a measure of living cells.

Series [13] relates to U-937. Description: Induction of apoptosis in human U937 cells assessed as induction of caspase 3/7 activity at 40 uM after 8 to 48 hrs by luminescent assay relative to untreated control in presence of 50 uM z-VAD. Type of series: functional, cell-based. The gist of the method: as §2
In series [14] the test system is K562. Description: Induction of apoptosis in human K562 cells assessed as induction of caspase 3/7 activity at 40 uM after 24 hrs by luminescent assay relative to untreated control. Type of series: functional. The method, boiled down:
as §1

Series [15] concerns K562. In words: Induction of apoptosis in human K562 cells assessed as induction of caspase 3/7 activity at 40 uM after 8 hrs by luminescent assay relative to untreated control. The class given is functional. The gist of the method:
as §1

Series [16] concerns K562. In words: Induction of apoptosis in human K562 cells assessed as induction of caspase 3/7 activity at 40 uM after 8 to 48 hrs by luminescent assay relative to untreated control in presence of 50 uM z-VAD. Type of series: functional, cell-based. The gist of the method: as §2
Series [17] deals with K562. In words: Cytotoxicity against human K562 cells after 24 to 72 hrs by CellTiter-Glo luminescent cell viability assay. The class given is functional, cell-based. The gist of the method:
(§4)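 K562 cells were grown in RPMI with 10% FCS and 1% antibiotic-antimycotic at 37 °C, 5% CO2. Cells were exposed to a range of concentrations for 24 and 72 h and metabolic activity was read. Data were normalized to untreated control as % viable cells, mean ± SD of three determinations, with IC50 derived from dose-response curves.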

Series [18] deals with Jurkat. Description: Induction of apoptosis in human Jurkat cells assessed as induction of caspase 3/7 activity at 40 uM after 48 hrs by luminescent assay relative to untreated control. The class given is functional. The gist of the method: as §1
For series [19], the target named is T1, Nuclear factor NF-kappa-B complex (Homo sapiens). Description: Inhibition of TNFalpha-induced NF-kB pathway in human K562 cells assessed as inhibition of IL-8 release preincubated for 2 hrs before TNFalpha addition measured after 24 hrs by sandwich ELISA. Type of series: cell-based. The method, boiled down:
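K562 cells were pretreated 2 h with compound, then activated with TNFα 20 ng/mL for 22 h (24 h total). Supernatant IL-8 was quantified by sandwich ELISA: pre-coated anti-IL-8 wells for 2 h at room temperature, peroxidase-conjugated polyclonal anti-IL-8 for 60 min, then H2O2/TMB colorimetric development. Mean ± SD of three determinations.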
(In an ELISA, binding on a coated surface is turned into a signal by an enzyme label.)

In series [20] the test system is K562. In words: Cytotoxicity against human K562 cells assessed as reduction in cell viability at 8.2 uM after 24 hrs by CellTiter-Glo luminescent assay. The class given is functional, cell-based.
The target in series [21] is T1, Nuclear factor NF-kappa-B complex (Homo sapiens). In words: Inhibition of TNFalpha-induced NF-kB pathway in human K562 cells after 8 hrs by luciferase reporter gene assay. Type of series: cell-based. The method, boiled down: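 K562 cells were electroporated with an NF-κB-RE firefly luciferase reporter (5 µg) plus phRG-TK Renilla plasmid, then recovered 24 h in RPMI/10% FCS. Cells were resuspended at 1 × 10⁶/mL in RPMI/0.1% FCS, pretreated 2 h, then stimulated with TNFα 20 ng/mL for 6 h (8 h total). Dual-Glo firefly/Renilla ratio read at 22 °C; three independent experiments.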

For series [22], the system named is K562. In words: Cytotoxicity against human K562 cells assessed as reduction in cell viability at 40 uM after 24 hrs by CellTiter-Glo luminescent assay. Type of series: functional. The gist of the method:
as §3

In series [23] the test system is K562. Description: Cytotoxicity against human K562 cells after 72 hrs by CellTiter-Glo luminescent cell viability assay. Type of series: functional, cell-based. Particulars: K562, 72 h. The method, boiled down:
as §4

For the molecule `Nc1n[nH]c2ncc3c(c12)-c1ccccc1CC3`, the Activity is 2.73% in series [1]; 2.86% in series [4]; “Non-toxic” in series [6]; 2.23% in [7]; 1.74% in series [8]; 5.84% in [11]. Also, the Activity is greater than 50% in [12] and 2.5 in series [14]. For the same molecule, the Fold change in [2] is 11.7; in series [15] it was 1.37; in series [18], 2.05. The inhibition entry in series [3] was “Dose-dependent effect”. Further, the inhibition result in [5] was “Active”. Moreover, the result in series [9] was Active. For the same molecule, the result in [10], in series [13] and in series [16] was inactive. For the same molecule, in series [17], the half-maximal inhibitory concentration (IC50) (as a rule, the concentration that gives 50% inhibition) came out at 27.6 µM.
Turning to `CC1Cc2cnc3[nH]nc(N)c3c2-c2ccccc21` (stereo not given), the Activity in series [1] is 5.38%; in series [4], 8.89%; in [7], 1.55%; in series [8] it was 1.48%; in series [11], 6.27%; in series [12], greater than 50%. Also, the Activity in series [14] was 2.04; in series [17], “Dose-dependent effect”. In addition, the values for the Fold change in series [2], in series [15] and in series [18] were 16.5, 1.44 and 2.11, respectively. For the same molecule, the inhibition result in series [3] and in series [19] was “Dose-dependent effect” in each case. Moreover, the inhibition result in [5] was “Active”. Moreover, the half-maximal inhibitory concentration (IC50) was 36.6 µM in [6] (Homo sapiens, PBMC) and 36.5 µM in [17]. Also, the outcome in [9] was Active. Besides, the outcome in [10], in series [13], in series [20] and in series [16] was inactive.
As for `Cc1cnc2[nH]nc(N)c2c1-c1ccccc1`, the Activity is on record as 1.31% in series [1]; 1.27% in series [4]; “Non-toxic” in series [6]; 2.9% in series [7]; 4.35% in series [8]; 5.87% in [11]. Moreover, the Activity in series [12] is greater than 50%; in series [14], 3.62; in series [22], less than 50%. Besides, the Fold change in [2] worked out at 1.73; in [15], 1.26; in series [18] it was 1.44. Further, in series [3], the inhibition entry is “Dose-dependent effect”. Further, the inhibition entry in series [21] and in series [5] was “Active” in each case. Also, in series [9], the outcome was Active. In addition, the outcome in series [10], in series [13] and in series [16] was inactive. Further, the 50% inhibitory concentration (IC50) in series [17] and in series [23] was 35 µM in each case.
